From paper PMC12373759 (Communications Medicine, 2025)
“And” between values parts separate entries of the source, which are not always exact repeats. Equal entries are not always repeated. Bridge positions count the residues as written; N and C are the ends. Square brackets hold non-standard residues; d marks the D form. Peptide text beside a SMILES is read from it. * marks the point of attachment. DOTA = O=C(O)CN1CCN(CC(=O)O)CCN(CC(=O)*)CCN(CC(=O)O)CC1; Thr(ol) = C[C@@H](O)[C@H](N)CO

Key:
[1] = Shelf-life / stability in normal saline; format: physicochemical
How it was run: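 Shelf-life: radiotracer kept in normal saline at room temperature and examined for up to 4 h.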

[2] = Stability in human serum at 37 °C; format: in vitro ADME
Sterility test = settings: no visible growth or turbidity for up to 14 days
Endotoxin test = settings: V = 2 mL, dilution factor 10; limit <175 EU/V
How it was run: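 Chromogenic endotoxin assay per USP 85 on the in-house-prepared radiotracer. Results and the acceptance limit are expressed as endotoxin units per injection volume (EU/V).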

[3] = Plasma protein binding, TCA precipitation method; format: in vitro ADME; settings: 37 °C, 10% TCA
[4] = target: T1, recombinant human V1b receptor (Homo sapiens, UniProt P47901); assay: In-vitro receptor binding assay
T1 sequence (P47901 1-424): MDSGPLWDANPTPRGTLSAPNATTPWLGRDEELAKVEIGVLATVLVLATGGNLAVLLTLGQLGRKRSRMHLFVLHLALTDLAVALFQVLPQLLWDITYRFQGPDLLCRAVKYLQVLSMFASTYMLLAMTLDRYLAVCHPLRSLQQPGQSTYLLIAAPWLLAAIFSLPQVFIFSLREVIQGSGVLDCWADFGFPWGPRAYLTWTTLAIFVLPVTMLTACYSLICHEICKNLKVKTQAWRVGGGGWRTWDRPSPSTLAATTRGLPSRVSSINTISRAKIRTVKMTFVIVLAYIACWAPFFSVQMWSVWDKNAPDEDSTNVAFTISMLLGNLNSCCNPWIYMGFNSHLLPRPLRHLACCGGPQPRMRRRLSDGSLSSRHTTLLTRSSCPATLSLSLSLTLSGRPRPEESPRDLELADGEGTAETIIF

[5] = Ex vivo biodistribution in healthy Wistar rats
How it was run: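 Nine healthy male Wistar rats (16 weeks, 274 ± 13 g) each received 8 ± 1.1 MBq radiotracer IV via the penile vein. Under ketamine (40 mg/kg) plus xylazine (4 mg/kg) anaesthesia, rats were killed by cervical dislocation at 30, 60 and 120 min (n = 3 per time). Organs were weighed and gamma-counted (NaI(Tl)). %ID/g used injected counts corrected for injection-site and syringe residues. Blood pool was taken as 7% of body weight. Mean ± SD.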

corticotropinoma = settings: cited from earlier work
[6] = cited from earlier work
corticotropinomas = settings: PET/CT; cited from earlier work

C[C@@H](O)[C@@H](CO)NC(=O)[C@@H](CCCNC(=N)N)NC(=O)[C@@H]1CCCN1C(=O)[C@@H]1CSSC[C@H](NC(=O)[C@H](Cc2ccccc2)NC(=O)CN2CCN(CC(=O)O)CCN(CC(=O)O)CCN(CC(=O)O)CC2)C(=O)N[C@@H](Cc2ccc(O)cc2)C(=O)N[C@@H](Cc2ccccc2)C(=O)N[C@@H](CCC(N)=O)C(=O)N[C@@H](CC(N)=O)C(=O)N1 [[^68Ga]Ga-DOTA-mDesmo, metal not drawn] ({DOTA}-FCYFQNCP[dR][Thr(ol)]; disulfide 2-7)
stability (single radio peak at Rf 0.0) ([1]; PBS, 37 °C): up to 4 h | shelf-life (single radio peak at Rf 0.0) ([1]; normal saline, room temperature): up to 4 h | stability (single radio peak at Rf 0.0) [2]: up to 4 h | sterility (Sterility test): sterile | endotoxin value (Endotoxin test): 8.6 ± 1.2 EU/V | fraction unbound at 1 h [3]: 0.344 | Binding (%) (Mean ± SD) ([4]; V1b 15.6 nM, tracer 0.3 µM): 5.1 ± 1.3% | Binding (%) (Mean ± SD) ([4]; V1b 62.5 nM, tracer 0.3 µM): 25.7 ± 2.4% | Binding (%) (Mean ± SD) ([4]; V1b 125 nM, tracer 0.3 µM): 30.7 ± 1.9% | Binding (%) (Mean ± SD) ([4]; V1b 250 nM, tracer 0.3 µM): 44 ± 2.2% | Binding (%) (Mean ± SD) ([4]; V1b 250 nM, tracer 0.3 µM + cold DOTA-mDesmo 5 µM): 38.8 ± 1.7% | Binding (%) (Mean ± SD) ([4]; V1b 250 nM, tracer 0.3 µM + cold DOTA-mDesmo 20 µM): 22% and 22.1 ± 2.1% | total blood pool, share of the injected activity ([5]; 120 min, blood volume assumed 7% of body weight): ~ 3% | route of excretion ([5]; rat, in vivo): primarily excreted via the renal route | clearance from muscles, lungs, adrenals, liver, pancreas, spleen and heart ([5]; time following administration): ≤ 120 min | uptake in the pituitary of patients with ECS (corticotropinoma; 4 patients of ECS): no uptake | diagnostic accuracy (corticotropinoma; PET/CT, 24 patients of CD): 100% | patients of CD in whom the pituitary tumor was localized (corticotropinoma; of 24 patients of CD): 24 patients

Desmopressin
plasma half-life [6]: ~ 55 min

OC[C@H]1OC(O)[C@H]([18F])[C@@H](O)[C@@H]1O (some centres unmarked) [[^18F]FDG]
sensitivity for corticotropinomas (corticotropinomas): 40%
